Data on ten compounds can be found in ChEMBL document CHEMBL1138827, “Design of new cognition enhancers: from computer prediction to synthesis and biological evaluation” (2004).

Assay [1] relates to Rattus norvegicus. Description: Effect on increase in reflex latent time after administration of 1 mg/kg of the compound. Type of assay: functional. The procedure, abridged:
(§1)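 Rats (180-200 g), scopolamine-induced amnesia in a step-through passive avoidance task. Scopolamine 2 mg/kg ip 15 min before training; test substance suspended in 0.5% Tween-80, given ip at 1 or 10 mg/kg 30 min before training; vehicle controls. Retention tested 24 h later: latency to enter dark chamber (max 180 s) and % animals not entering. n=12 per group.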

In assay [2] the test system is Rattus norvegicus. Description: Effect on latency to enter dark chamber after administration of 1 mg/kg of the compound. Type of assay: functional. The procedure, abridged:
as §1

The test system of assay [3] is Rattus norvegicus. Description: Effect on increase in reflex latent time after administration of 400 mg/kg of the compound. Type of assay: functional.
Assay [4] relates to Rattus norvegicus. Description: Effect on increase in reflex latent time after administration of 600 mg/kg of the compound. Type of assay: functional.
For assay [5], the species on record is Rattus norvegicus. Description: […]. Type of assay: functional. The settings on record: dose 400 mg/kg.
Assay [6] deals with Rattus norvegicus. Description: Effect on number of animals not entering the dark chamber after administration of 10 mg/kg of the compound.
Assay [7] concerns Rattus norvegicus. Description: Effect on increase in reflex latent time after administration of 10 mg/kg of the compound. It counts as functional. An outline of the steps:
as §1

On to `CN1[C@@H]2C[C@@H](OC(=O)[C@H](CO)c3ccccc3)C[C@H]1[C@@H]1O[C@@H]12` [SCOPOLAMINE], for which, in assay [1], the Time is on record as 53 s. Besides, the Number in assay [2] is recorded as 17%.
Take `NC(=O)CN1CCCC1=O` [PIRACETAM]: in assay [3], the Time came out at 75 s. Besides, the Number in assay [4] worked out at 58%; in assay [5], 33%.
Consider `O=[N+]([O-])c1ccc(/C=N/c2nccs2)cc1`, for which the Number in assay [6] is 50%; in assay [2], 42%. Moreover, the Time in assay [1] is reported as 68 s; in assay [2], 129 s.
As to `CC(=O)N1CCOC1c1cccc(Cl)c1` (configuration not stated), the figures for the Time in assay [1] and in assay [2] were 25 s and 103 s, respectively. For the same compound, the Number came out at 0% in assay [2] and 58% in assay [7].
As to `Oc1ccc(/C=N/c2nc3ccccc3s2)cc1`, the figures for the Number in assay [6] and in assay [2] were 0% and 58%, respectively. Further, the Time in assay [1] came out at 104 s; in assay [2] it was 15 s.
For the compound `Oc1ccc(/C=N/c2nccs2)cc1`, the Number in assay [6] is recorded as 14%; in assay [2] it was 42%. Also, the Time in assay [1] is recorded as 96 s; in assay [2], 41 s.
Turning to `C(=N\c1nc(-c2ccccc2)cs1)/c1ccccc1`, the figures for the Number in assay [6] and in assay [2] were 33% and 0%, respectively. Besides, the Time in assay [1] was found to be 12 s; in assay [2], 68 s.
Taken in the same sequence, the figures for `Cc1csc(/N=C/c2ccc([N+](=O)[O-])cc2)n1` were 50%, 42%, 76 s and 126 s.
In the case of `Clc1ccc(/C=N/c2nccs2)cc1`, the Number in assay [6] is listed as 66%; in assay [2], 25%. For the same compound, the figures for the Time in assay [1] and in assay [2] were 61 s and 123 s, respectively.
The like results for `O=[N+]([O-])c1ccc(/C=N/c2nc(-c3ccccc3)cs2)cc1` were, in that order, 42%, 58%, 157 s and 88 s.
